This note sets out measurements from ChEMBL document CHEMBL1139955, “C(4)-alkyl substituted furanyl cyclobutenediones as potent, orally bioavailable CXCR2 and CXCR1 receptor antagonists” (Bioorg Med Chem Lett, 2007).

Series [1] deals with T1, C-X-C chemokine receptor type 1 (Homo sapiens, UniProt P25024).
T1 sequence (P25024 whole entry): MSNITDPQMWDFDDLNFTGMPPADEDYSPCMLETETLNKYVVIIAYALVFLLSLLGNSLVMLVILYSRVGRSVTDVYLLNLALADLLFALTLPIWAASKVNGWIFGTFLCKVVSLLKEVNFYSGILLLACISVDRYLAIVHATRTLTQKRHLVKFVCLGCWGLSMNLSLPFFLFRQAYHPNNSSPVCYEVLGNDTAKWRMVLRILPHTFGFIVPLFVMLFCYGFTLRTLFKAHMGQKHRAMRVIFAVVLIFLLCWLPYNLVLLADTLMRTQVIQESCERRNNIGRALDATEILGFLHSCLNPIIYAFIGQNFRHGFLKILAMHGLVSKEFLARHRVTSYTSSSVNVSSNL
In words: Displacement of [125I]IL8 from human CXCR1 expressed in CHO cells by SPA. Format: cell-based. (Loss of bound radioactivity is the signal in a displacement assay; it reports binding, not function.)

For series [2], the target named is T2, C-X-C chemokine receptor type 2 (Homo sapiens, UniProt P25025).
T2 sequence (P25025 whole entry): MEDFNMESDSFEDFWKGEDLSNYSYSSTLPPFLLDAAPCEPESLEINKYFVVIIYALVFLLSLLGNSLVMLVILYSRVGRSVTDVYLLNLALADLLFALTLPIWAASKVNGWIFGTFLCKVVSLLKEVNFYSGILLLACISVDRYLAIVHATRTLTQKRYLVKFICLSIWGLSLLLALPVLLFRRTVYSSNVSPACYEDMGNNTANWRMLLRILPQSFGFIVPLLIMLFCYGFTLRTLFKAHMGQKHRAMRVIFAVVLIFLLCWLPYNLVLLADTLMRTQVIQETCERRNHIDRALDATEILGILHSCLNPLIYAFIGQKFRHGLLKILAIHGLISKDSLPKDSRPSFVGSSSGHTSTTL
In words: Displacement of [125I]IL8 from human CXCR2 expressed in CHO cells by SPA. Type of series: cell-based.

Series [3] can be described thus: AUC in rat at 10 mg/kg, po after 6 hrs. As to conditions: plasma. Set-up: time < 6 hr, dose 10 mg/kg, route oral. Type of series: ADME, organism-based.
The species named for the next series is Rattus norvegicus. In words: Antiinflammatory activity against rat model of lipopolysaccharide-induced pulmonary inflammation. Format: functional.
The species entered for another series is Mus musculus. In words: Antiinflammatory activity against mouse model of cigarette smoke-induced neutrophilic inflammation. Format: functional.
Series [4] in a line: Cmax in dog at 2 mg/kg, po after 48 hrs. Format: ADME, organism-based, Canis lupus familiaris. Set-up: dose 2 mg/kg, route oral. As to conditions: in vivo.
Series [5] can be described thus: Cmax in mouse at 25 mg/kg, po after 7 hrs. Type of series: ADME, organism-based. The note with it: in vivo. Set-up: dose 25 mg/kg, route oral.
Series [6] is described as follows: AUC in dog at 2 mg/kg, po after 48 hrs. The note with it: plasma. Format: ADME, organism-based, Canis lupus familiaris. Set-up: time < 48 hr, dose 2 mg/kg, route oral.
The subject of series [7] is Neutrophil. In words: Inhibition of IL8-induced migration of human neutrophils by chemotaxis assay. Format: functional, cell-based. The essentials: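 Human neutrophil migration stimulated with 3 nM IL-8; IC50 determined.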
Series [8] in a line: Cmax in rat at 10 mg/kg, po after 6 hrs. Format: ADME, organism-based. Set-up: dose 10 mg/kg, route oral. The note with it: in vivo.
The subject of series [9] is Neutrophil. Put plainly: Inhibition of GROalpha-induced migration of human neutrophils by chemotaxis assay. Type of series: functional, cell-based. The essentials:
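Human neutrophil migration stimulated with 30 nM Gro-α; IC50 determined.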

The nature of series [10]: AUC in mouse at 25 mg/kg, po after 7 hrs. Format: ADME, organism-based. As to conditions: plasma. Set-up: time < 7 hr, dose 25 mg/kg, route oral.
Series [11] in a line: Cmax in monkey at 3 mg/kg, po after 48 hrs. Type of series: ADME, organism-based, Macaca mulatta. Set-up: dose 3 mg/kg, route oral. As to conditions: rhesus monkey, in vivo.
The nature of series [12]: AUC in monkey at 3 mg/kg, po after 48 hrs. Format: ADME, organism-based, Macaca mulatta. Set-up: time < 48 hr, dose 3 mg/kg, route oral. As to conditions: rhesus monkey, plasma.

For `CC[C@@H](Nc1c(Nc2cccc(C(=O)N(C)C)c2O)c(=O)c1=O)c1sccc1C`, the Ki – broadly, a dissociation constant, usually derived from enzyme kinetics or from competition with a known ligand – in [1] was 123 nM; in series [2] it was 10 nM.
Consider `CC[C@@H](Nc1c(Nc2cccc(C(=O)N(C)C)c2O)c(=O)c1=O)c1cc(C)co1`, for which the AUC – broadly, concentration integrated over time – at 6 h in series [3] was found to be 32.6 µM·h. In addition, the Ki in series [1] worked out at 9 nM; in series [2] it was 4 nM.
`CCc1ccoc1[C@@H](CC)Nc1c(Nc2cccc(C(=O)N(C)C)c2O)c(=O)c1=O`: the inhibitory constant (Ki) was found to be 379 nM in series [1] and 25 nM in series [2].
Molecule `CCc1coc([C@@H](CC)Nc2c(Nc3cccc(C(=O)N(C)C)c3O)c(=O)c2=O)c1` gave an AUC at 6 h in series [3] of 17.4 µM·h. Besides, the Ki in [1] is 7 nM; in series [2], 1 nM.
In the case of `CCCCc1coc([C@@H](CC)Nc2c(Nc3cccc(C(=O)N(C)C)c3O)c(=O)c2=O)c1`, the figures for the Ki in [1] and in series [2] were 34 nM and 2 nM, respectively.
Taken in the same sequence, the figures for `CC[C@@H](Nc1c(Nc2cccc(C(=O)N(C)C)c2O)c(=O)c1=O)c1cc(CCCCN2CCOCC2)co1` were 14 nM and 9 nM.
Take `CC[C@@H](Nc1c(Nc2cccc(C(=O)N(C)C)c2O)c(=O)c1=O)c1cc(C(C)C)co1`: the results for the ED50 in the series listed under Rattus norvegicus and in the series filed under Mus musculus were 0.9 mg/kg and 1 mg/kg, respectively. In series [3], the AUC at 6 h worked out at 5.4 µM·h. For the same molecule, the Cmax (usually the maximum level reached in the sampled fluid or tissue) in [4] worked out at 5.3 µM; in series [5] it was 4.6 µM; in series [8], 3.8 µM; in series [11], 380 nM. The IC50 (commonly the concentration that inhibits the measured activity by half) in series [1] is 7.3 nM; with Neutrophil [7] it was 37 nM; in the series on Neutrophil [9], 0.5 nM; in [2] it was 1.3 nM. Moreover, the inhibition constant (Ki) in [1] came out at 3 nM; in series [2], 1 nM. The AUC at 48 h stood at 7.1 µM·h in [6] and 4.2 µM·h in series [12]. The AUC at 7 h in series [10] amounted to 4.6 µM·h.
Take `CCC(CC)c1coc([C@@H](CC)Nc2c(Nc3cccc(C(=O)N(C)C)c3O)c(=O)c2=O)c1`: the figures for the Ki in [1] and in [2] were 30 nM and 0.8 nM, respectively.
Consider `CC[C@@H](Nc1c(Nc2cccc(C(=O)N(C)C)c2O)c(=O)c1=O)c1cc(C2CCCC2)co1`, for which the Ki was 53 nM in series [1] and 3 nM in series [2].
The like results for `CC[C@@H](Nc1c(Nc2cccc(C(=O)N(C)C)c2O)c(=O)c1=O)c1cc(C2CCCCC2)co1` were, in that order, 283 nM and 4 nM.
The like results for `CC(C)c1coc([C@@H](C)Nc2c(Nc3cccc(C(=O)N(C)C)c3O)c(=O)c2=O)c1` were, in that order, 50 nM and 2 nM.
Taken in the same sequence, the figures for `CC(C)c1coc([C@H](Nc2c(Nc3cccc(C(=O)N(C)C)c3O)c(=O)c2=O)C(C)C)c1` were 11 nM and 4 nM.
`CC(C)c1coc([C@H](Nc2c(Nc3cccc(C(=O)N(C)C)c3O)c(=O)c2=O)C2CC2)c1`: the Ki was found to be 10 nM in series [1] and 3 nM in series [2].
For the molecule `CC(C)c1coc([C@H](Nc2c(Nc3cccc(C(=O)N(C)C)c3O)c(=O)c2=O)C(C)(C)C)c1`, the Ki in [1] stood at 14 nM; in series [2], 4 nM.
The like results for `CC[C@@H](Nc1c(Nc2cccc(C(=O)N(C)C)c2O)c(=O)c1=O)c1cc(C)cs1` were, in that order, 24 nM and 5 nM.
Taken in the same sequence, the figures for `CC[C@@H](Nc1c(Nc2cccc(C(=O)N(C)C)c2O)c(=O)c1=O)c1cc(C(C)(C)C)co1` were 10 nM and 4 nM.
As for `CCC(C)c1coc([C@@H](CC)Nc2c(Nc3cccc(C(=O)N(C)C)c3O)c(=O)c2=O)c1` (some centres undefined), the Ki came out at 7.6 nM in series [1] and 0.6 nM in series [2].
As to `CC[C@@H](Nc1c(Nc2cccc(C(=O)N(C)C)c2O)c(=O)c1=O)c1ccc(C)s1`, the Ki in series [1] came to 146 nM; in [2], 5 nM.
Taken in the same sequence, the figures for `CC(C)c1coc([C@H](Nc2c(Nc3cccc(C(=O)N(C)C)c3O)c(=O)c2=O)C(F)(F)F)c1` were 16 nM and 6 nM.
